According to ChEMBL document CHEMBL1909581, “Growth inhibition of human lung cancer cells via down-regulation of epidermal growth factor receptor signaling by yuanhuadine, a daphnane diterpene from Daphne genkwa” (J Nat Prod, 2011):

Tests used:
Type in all cases: functional, cell-based
A549 = assay: Antiproliferative activity against human A549 cells after 3 days by SRB assay; conditions: A549, 72 h
Procedure, shortened: (§1)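 Cells seeded at 5 × 10^4 cells/mL and exposed to a range of concentrations for 3 days. Fixed with 10% TCA, then SRB stain read. Growth expressed as % of solvent-treated control. IC50 obtained by nonlinear regression of percent survival versus concentration.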

NCI-H292 = assay: Antiproliferative activity against human NCI-H292 cells after 3 days by SRB assay; conditions: NCI-H292, 72 h
NCI-H358 = assay: Antiproliferative activity against human NCI-H358 cells after 3 days by SRB assay; conditions: NCI-H358, 72 h; procedure, shortened: as §1
[1] = Antiproliferative activity against human H1299 cells after 3 days by SRB assay; conditions: NCI-H1299, 72 h; procedure, shortened: as §1
NCI-H1993 = assay: Antiproliferative activity against human NCI-H1993 cells after 3 days by SRB assay; conditions: NCI-H1993, 72 h
SK-MES-1 = assay: Antiproliferative activity against human SK-MES cells after 3 days by SRB assay; conditions: SK-MES-1, 72 h; procedure, shortened: as §1

Which IC50 (A549) does the source give for `Cc1c2ccncc2c(C)c2c1[nH]c1ccccc12` [ELLIPTECINE] here?
Its IC50 is 1100 nM.

What about the IC50 (NCI-H292) of the same compound?
The IC50 was 1000 nM.

And the IC50 (NCI-H358)?
Its IC50 is 800 nM.

And the IC50 [1]?
Its IC50 is 600 nM.

And the IC50 (NCI-H1993)?
The IC50 was 200 nM.

What about the IC50 (SK-MES-1) of the same compound?
Its IC50 is 200 nM.
